Peptide text beside a SMILES is read from it. * marks the point of attachment. pNA = O=[N+]([O-])c1ccc(N*)cc1
Columns and labels:
dengue virus type 2 [1] = experiment: Inhibition of DENV2 NS2B-NS3 protease assessed as residual activity up to 200 uM using Benzoyl-Nle-Lys-Arg-Arg-AMC as substrate preincubated for 3 mins followed by substrate addition by fluorescence spectrophotometer
Dengue virus [2] = experiment: Inhibition of DENV2 NS2B-NS3 protease assessed as residual activity at 16 uM using Benzoyl-Nle-Lys-Arg-Arg-AMC as substrate preincubated for 3 mins followed by substrate addition by fluorescence spectrophotometer
Dengue virus [3] = experiment: Inhibition of DENV2 NS2B-NS3 protease assessed as residual activity at 20 uM using Benzoyl-Nle-Lys-Arg-Arg-AMC as substrate preincubated for 3 mins followed by substrate addition by fluorescence spectrophotometer
Dengue virus [4] = experiment: Inhibition of DENV2 NS2B-NS3 protease assessed as residual activity at 200 uM using Benzoyl-Nle-Lys-Arg-Arg-AMC as substrate preincubated for 3 mins followed by substrate addition by fluorescence spectrophotometer
[5] = Inhibition of DENV2 NS2B-NS3 protease using Benzoyl-Nle-Lys-Arg-Arg-AMC as substrate preincubated for 3 mins followed by substrate addition by fluorescence spectrophotometer; design: species or system Dengue virus
In short: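 Plasmid-expressed DENV-2 NS2B-NS3 protease was assayed at 37 °C, pH 9.0 (50 mM Tris-HCl, 10 mM NaCl, 20% glycerol, 1 mM CHAPS, 0.04% NaN3). Inhibitor at graded concentrations was preincubated 3 min before 33 µM substrate was added, and fluorescence was read at 356/438 nm. IC50 was derived from remaining activity (vehicle = 100%) versus concentration, as the mean of triplicates.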

dengue virus type 2 [6] = experiment: Antiviral activity against DENV2 infected Vero E6 cells assessed as reduction in viral titer after 48 hrs by plaque assay; type: functional, Vero C1008; settings: Huh-7, 48 h, in the assay text read “Huh-7” for “Vero E6”
In short: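 Huh-7 cells (10^4/well) were infected with wild-type DENV-2 at MOI 1. Non-toxic compound concentrations were added 1 h later, and cells were incubated 48 h at 37 °C, in triplicate. Virus yield in the supernatant was titred on Vero E6 cells with 10^-1 to 10^-6 dilutions, 7-day plaque development, formaldehyde fixation and crystal violet staining. Titer reduction was judged against an untreated control.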

[7] = Cytotoxicity against human HuH7 cells after 48 hrs by cell-titer glo luminescent viability assay; type: cell-based, Huh-7
dengue virus type 2 [8] = experiment: Inhibition of DENV2 NS2B-NS3 protease assessed as residual activity at 15 uM using Benzoyl-Nle-Lys-Arg-Arg-AMC as substrate preincubated for 3 mins followed by substrate addition by fluorescence spectrophotometer

SMILES: O=C1[C@@H]2CCCN2[C@H](c2ccc(C(F)(F)F)cc2)N1c1ccc([N+](=O)[O-])cc1
- Activity (dengue virus type 2 [1]): > 50%

SMILES: C[C@H]1N(c2ccc([N+](=O)[O-])cc2)C(=O)[C@@H]2CCCN21
- Activity (Dengue virus [2]): 58%

SMILES: CC(C)[C@H]1N(c2ccc([N+](=O)[O-])cc2)C(=O)[C@@H]2CCCN21
- Activity (Dengue virus [2]): 66%

SMILES: O=C1[C@@H]2CCCN2[C@@H](Cc2ccccc2)N1c1ccc([N+](=O)[O-])cc1
- Activity (Dengue virus [3]): 58%

SMILES: O=C1[C@@H]2CCCN2[C@@H](c2ccccc2)N1c1ccc([N+](=O)[O-])cc1
- Activity (Dengue virus [4]): 33%

SMILES: CC(C)c1ccc([C@H]2N(c3ccc([N+](=O)[O-])cc3)C(=O)[C@@H]3CCCN32)cc1
- Activity (dengue virus type 2 [1]): > 50%

SMILES: COc1ccc([C@H]2N(c3ccc([N+](=O)[O-])cc3)C(=O)[C@@H]3CCCN32)cc1
- Activity (dengue virus type 2 [1]): > 50%

SMILES: O=C1[C@@H]2CCCN2[C@H](c2ccc(Cl)cc2)N1c1ccc([N+](=O)[O-])cc1
- Activity (dengue virus type 2 [1]): > 50%

SMILES: O=C1[C@@H]2CCCN2[C@@H](c2cccc([N+](=O)[O-])c2)N1c1ccc([N+](=O)[O-])cc1
- Activity (dengue virus type 2 [1]): > 50%

SMILES: CSCC[C@H](N)C(=O)N1CCC[C@H]1C(=O)Nc1ccc([N+](=O)[O-])cc1 (H-Met-Pro-pNA)
- IC50 [5]: 1.2 µM
- EC50 (dengue virus type 2 [6]): 38.7 µM
- CC50 at 48 h [7]: > 100 µM

SMILES: O=C1[C@@H]2CCCN2[C@@H](c2ccc(C(F)(F)F)cc2)N1c1ccc([N+](=O)[O-])cc1
- Activity (dengue virus type 2 [1]): > 50%

SMILES: O=C1[C@@H]2CCCN2[C@@H](c2ccc(Cl)cc2)N1c1ccc([N+](=O)[O-])cc1
- Activity (dengue virus type 2 [1]): > 50%

SMILES: CC[C@H]1N(c2ccc([N+](=O)[O-])cc2)C(=O)[C@@H]2CCCN21
- Activity (Dengue virus [2]): 40%

SMILES: O=C1[C@@H]2CCCN2[C@@H](c2ccc([N+](=O)[O-])cc2)N1c1ccc([N+](=O)[O-])cc1
- IC50 [5]: 1.2 µM
- Activity (dengue virus type 2 [8]): 32%
- EC50 (dengue virus type 2 [6]): 39.4 µM
- CC50 at 48 h [7]: > 100 µM

SMILES: O=C1[C@@H]2CCCN2[C@@H](Cc2ccc([N+](=O)[O-])cc2)N1c1ccc([N+](=O)[O-])cc1
- Activity (dengue virus type 2 [1]): > 50%

SMILES: O=C1[C@@H]2CCCN2[C@H](c2ccc([N+](=O)[O-])cc2)N1c1ccc([N+](=O)[O-])cc1
- Activity (dengue virus type 2 [1]): > 50%

SMILES: O=C1[C@@H]2CCCN2CN1c1ccc([N+](=O)[O-])cc1
- Activity (Dengue virus [2]): 61%

From ChEMBL document CHEMBL4041495, “Identification of fused bicyclic derivatives of pyrrolidine and imidazolidinone as dengue virus-2 NS2B-NS3 protease inhibitors” (Eur J Med Chem, 2017)
